Screens deposited in PubChem BioAssay by The Scripps Research Institute Molecular Screening Center.
Shown are actives, neighbours in structure and some others; about 1.8% of the full set was active somewhere.
NPY Y1 blocker: NPY-Y1 receptor antagonists, primary screen, cell-based. Neuropeptide Y receptor type 1 (Homo sapiens), P25929. AID 1040, 2008. actives 1% (n = 200,000). inhibition, % at 3.6 µM. HEK293-CNG Y1 cells, membrane potential fluorescence; NPY at EC95, then isoproterenol;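 active means inhibition above the campaign mean inhibition of all tested compounds plus 3 SD, cut at about 20% in these data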
Target sequence (P25929 whole entry, looked up): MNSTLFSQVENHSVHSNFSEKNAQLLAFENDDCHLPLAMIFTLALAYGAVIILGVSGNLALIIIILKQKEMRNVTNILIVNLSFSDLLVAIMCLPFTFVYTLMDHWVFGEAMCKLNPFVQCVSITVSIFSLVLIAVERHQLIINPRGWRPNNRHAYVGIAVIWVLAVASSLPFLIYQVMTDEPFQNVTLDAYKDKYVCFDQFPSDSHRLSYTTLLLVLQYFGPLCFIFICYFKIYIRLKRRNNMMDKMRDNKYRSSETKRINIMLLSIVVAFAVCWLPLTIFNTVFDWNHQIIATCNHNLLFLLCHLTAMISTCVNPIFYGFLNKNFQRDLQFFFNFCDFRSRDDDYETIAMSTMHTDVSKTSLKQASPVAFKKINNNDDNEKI
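Assay system: HEK293 Y1/CNG channel cell line; Doses: single compound dose of 3.6 µM, 0.4% DMSO; Timing: dye 3 h, compound 60 min room temperature, stimulation 45 min; Technique: Membrane-potential fluorescent dye readout; Measure: % inhibition of NPY effect.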
NPY2 pot ag: NPY-Y2 potentiators or agonists, primary screen, cell-based | cells expressing NPY-Y2, potentiator/agonist read-out | Neuropeptide Y receptor type 2 (Homo sapiens), P49146 | activation, % at 3.6 µM | AID 1359, 2008 | actives 0.45% (n = 220,000); in the data active means activation above about 27%;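 further: cells stimulated with NPY near EC25 plus isoproterenol at EC100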
Target sequence (P49146 whole entry, looked up): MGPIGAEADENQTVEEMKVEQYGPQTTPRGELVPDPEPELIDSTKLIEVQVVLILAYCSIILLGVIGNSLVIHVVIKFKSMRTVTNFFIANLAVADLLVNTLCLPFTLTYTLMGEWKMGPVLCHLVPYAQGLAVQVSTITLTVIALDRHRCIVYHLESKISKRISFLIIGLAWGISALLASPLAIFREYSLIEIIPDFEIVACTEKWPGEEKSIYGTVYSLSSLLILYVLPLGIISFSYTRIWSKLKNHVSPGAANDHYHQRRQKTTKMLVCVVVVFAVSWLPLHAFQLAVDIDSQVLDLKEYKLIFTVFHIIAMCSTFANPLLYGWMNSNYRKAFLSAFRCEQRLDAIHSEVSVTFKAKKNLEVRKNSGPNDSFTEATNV
NPY-Y2 antag: NPY-Y2 receptor antagonists, primary screen, cell-based; Neuropeptide Y receptor type 2 (Homo sapiens), P49146; NPY-Y2 expressing cells, antagonist mode; inhibition, % at 2.7 µM; actives 0.99% (n = 140,000); in the data active means inhibition above about 17%
NPY-Y1 PAM-ag: NPY-Y1 receptor potentiators or agonists, primary screen, cell-based; Neuropeptide Y receptor type 1 (Homo sapiens), P25929; NPY-Y1 expressing cells, potentiator/agonist activation; activation, % at 3.6 µM; actives 0.37% (n = 220,000); in the data active means activation above about 33%, passing the limit was not always enough;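 further: cells stimulated with NPY at EC10 then isoproterenol at EC100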
NPY-Y1 confirm: NPY-Y1 potentiators or agonists, confirmation, cell-based; actives 20% (n = 280); shares compounds with NPY-Y1 PAM-ag; activation, % at 3.6 µM; cell-based NPY-Y1 potentiator/agonist assay; in the data active means activation above about 45%;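 further: cells challenged with NPY at its EC10 plus isoproterenol stimulus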
NPY-Y2 counter: NPY-Y2 potentiators or agonists, counter-screen for NPY-Y1 potentiator project, cell-based, fluorescence; shares compounds with NPY-Y1 PAM-ag; HEK293-CNG cells, membrane-potential fluorescence (FLIPR), 1536-well; activation, % at 3.6 µM; actives 20% (n = 280); AID 1649, 2009; in the data active means activation above about 33%
NPY-Y1 agonist: NPY-Y1 direct agonists without NPY, confirmation, counter-screen for NPY-Y1 potentiator project, cell-based, fluorescence | HEK293 Y1-CNGC, membrane potential fluorescence, agonist mode | shares compounds with NPY-Y1 PAM-ag | AID 1697, 2009 | actives 50% (n = 280) | activation, % at 3.6 µM;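 active means percent activation above the mean of DMSO-only control wells plus 3 SD of those wells, cut at about 18% in these data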;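 further: cells challenged with isoproterenol plus Ro 20-1724 with no NPY in test wells; Y1 agonism lowers isoproterenol-driven cAMP and reduces probe fluorescence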
NPY-Y2 agonist: NPY-Y2 direct agonists without NPY, counter-screen for NPY-Y1 potentiator project, cell-based, fluorescence; AID 1698, 2009; activation, % at 3.6 µM; actives 67% (n = 280); HEK293 Y2-CNGC, membrane potential fluorescence, agonist mode; shares compounds with NPY-Y1 PAM-ag;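 active means activation above the solvent-only control wells' mean plus 3 SD, cut at about 11% in these data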;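 further: agonism lowers cAMP so well fluorescence drops in active wells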
CNGC inh 2: CNGC cAMP sensor activity inhibitors, counter-screen for NPY-Y1 potentiator/agonist project, cell-based, HEK293-CNG parental, membrane potential fluorescence, Y1 set; shares compounds with NPY-Y1 PAM-ag; isoproterenol cAMP; inhibition, % at 3.6 µM; actives 42% (n = 280); AID 1704, 2009;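 active means inhibition above the mean of stimulated solvent-only control wells plus 3 SD, cut at about 22% in these data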
Of the large screens only hits and unclear results are named; the others gave an inactive call (follow-up assays come after a bar, where shown).

Cc1cc(N2CCOCC2)nc(N2CCOCC2)n1	none (no result: NPY-Y2 antag)
COCCCNc1nc2c(c(=O)[nH]c(=O)n2C)n1CC(O)COc1ccccc1 (stereo unspecified)	NPY-Y1 PAM-ag 96 | NPY-Y1 confirm inactive | NPY-Y2 counter inactive | NPY-Y1 agonist inactive | NPY-Y2 agonist 12 | CNGC inh 2 inactive
CCCCCCOC(=O)C(C#N)c1nc2ccccc2nc1N1CCN(CC)CC1 (stereo unspecified)	none
CCSc1nc(C2CC2)cc(-c2ccco2)c1C#N	none
CC(=C\C(=O)O)/C(=C/c1ccco1)C(=O)O	none (no result: NPY Y1 blocker, NPY-Y2 antag)
O=[N+]([O-])c1ccc(/C=C/C2=NN(c3ccccc3)C(c3ccco3)C2)o1 (stereo unspecified)	NPY-Y1 PAM-ag 36 (no result: NPY-Y2 antag) | NPY-Y1 confirm 60 | NPY-Y2 counter 45 | NPY-Y1 agonist 56 | NPY-Y2 agonist 58 | CNGC inh 2 45
CCN1CCN(c2nc3ccccc3nc2C(C#N)C(=O)OCc2ccccc2)CC1 (stereo unspecified)	NPY-Y1 PAM-ag 40 | NPY-Y1 confirm 62 | NPY-Y2 counter 47 | NPY-Y1 agonist 41 | NPY-Y2 agonist 54 | CNGC inh 2 53
COc1cccc(Cn2cc(N)cn2)c1	none (no result: NPY-Y2 antag)
CS(=O)(=O)N1CCc2cc(S(=O)(=O)Nc3ccc4oc5c(c4c3)CCCC5)ccc21	none
c1csc(-c2nc3c4ccccc4c4ccccc4c3[nH]2)c1	none
COC(=O)CNC(=O)CN1C(=O)N(c2cccc(Cl)c2)C(N(O)C(=O)Nc2cccc(Cl)c2)C1(C)C (stereo unspecified)	NPY-Y1 PAM-ag 49 | NPY-Y1 confirm 46 | NPY-Y2 counter inactive | NPY-Y1 agonist 32 | NPY-Y2 agonist 31 | CNGC inh 2 32
O=C(c1ccccc1)c1ccc(OCCCCN2CCCCC2)cc1	none
O=C(c1ccccc1)N1CCN(C(=O)c2ccncc2)CC1	none
COc1cc2c(cc1NC(=O)CN1C(=O)NC3(CCc4ccccc43)C1=O)oc1ccccc12 (stereo unspecified)	NPY-Y1 PAM-ag 35 | NPY-Y1 confirm 62 | NPY-Y2 counter 39 | NPY-Y1 agonist 37 | NPY-Y2 agonist 44 | CNGC inh 2 45
CCOC(=O)Cn1c(=O)oc2ccc(C)cc21	none (no result: NPY-Y2 antag)
Cc1cc(C)cc(NC(=S)/C(=C(\[O-])c2ccc(Cl)cc2Cl)[n+]2ccccc2)c1	none (no result: NPY-Y2 antag)
Oc1ccccc1-c1nc2c3ccccc3c3ccccc3c2[nH]1	NPY-Y1 PAM-ag 50 (no result: NPY Y1 blocker, NPY-Y2 antag) | NPY-Y1 confirm inactive | NPY-Y2 counter inactive | NPY-Y1 agonist 37 | NPY-Y2 agonist 34 | CNGC inh 2 39
O=C(COc1ccc(Cl)cc1)Nc1ccc(Cc2ccncc2)cc1	NPY-Y1 PAM-ag 62 | NPY-Y1 confirm inactive | NPY-Y2 counter inactive | NPY-Y1 agonist inactive | NPY-Y2 agonist inactive | CNGC inh 2 inactive
Cc1noc2ncnc(Sc3ccc(Cl)cc3)c12	NPY-Y1 PAM-ag 66 | NPY-Y1 confirm inactive | NPY-Y2 counter inactive | NPY-Y1 agonist inactive | NPY-Y2 agonist inactive | CNGC inh 2 inactive
CCC(=O)Nc1ccc(Nc2ccccc2)cc1	none
COC(=O)CCC(=O)Nc1ccccc1C(=O)Nc1ccccc1	none
CC(=O)Oc1cc2c3c(c1)/C(=C1/SC(=S)NC1=O)C(=O)N3C(C)(C)C=C2C	NPY-Y1 PAM-ag 51 (no result: NPY Y1 blocker, NPY-Y2 antag) | NPY-Y1 confirm inactive | NPY-Y2 counter 40 | NPY-Y1 agonist 37 | NPY-Y2 agonist 43 | CNGC inh 2 40
O=C(NCc1ccc2c(c1)OCO2)c1cnc2ccccn2c1=O	none
COc1ccccc1NC(=O)Nc1ccc(-n2ccc(C(F)(F)F)n2)cc1	NPY-Y1 PAM-ag 55 (no result: NPY Y1 blocker, NPY-Y2 antag) | NPY-Y1 confirm 65 | NPY-Y2 counter 49 | NPY-Y1 agonist 55 | NPY-Y2 agonist 38 | CNGC inh 2 36
CCC(C)C(NC(=O)C(CC(C)C)NC(=O)C(CO)NC(=O)C1CCC(=O)N1)C(=O)OC (stereo unspecified)	none (no result: NPY-Y2 antag)
N#C/C(=C\c1ccc(O)c([N+](=O)[O-])c1)c1nc2ccccc2s1	NPY-Y1 PAM-ag 39 (no result: NPY-Y2 antag) | NPY-Y1 confirm inactive | NPY-Y2 counter inactive | NPY-Y1 agonist inactive | NPY-Y2 agonist inactive | CNGC inh 2 inactive
COC(=O)c1ccc(NC(=O)CN(c2ccc(OC)cc2)S(C)(=O)=O)cc1	NPY-Y1 PAM-ag 43 | NPY-Y1 confirm inactive | NPY-Y2 counter inactive | NPY-Y1 agonist 41 | NPY-Y2 agonist 33 | CNGC inh 2 32
COc1ccc(CC(=O)Nc2ccc(C(C)=O)cc2)cc1	NPY-Y1 PAM-ag 37 (no result: NPY-Y2 antag) | NPY-Y1 confirm inactive | NPY-Y2 counter inactive | NPY-Y1 agonist 33 | NPY-Y2 agonist 35 | CNGC inh 2 31
O=C(c1ccccc1)N1CCN(c2n[nH]c(=O)[nH]c2=O)CC1	NPY-Y1 PAM-ag 45 (no result: NPY-Y2 antag) | NPY-Y1 confirm inactive | NPY-Y2 counter inactive | NPY-Y1 agonist inactive | NPY-Y2 agonist inactive | CNGC inh 2 inactive
Cc1ccc(N2C(=O)C3C4C=CC(CNC(=S)N5CCN(c6cccc(C)c6)C(C)C5)(O4)C3C2=O)cc1 (stereo unspecified)	none (no result: NPY-Y2 antag)
COc1ccc(C(=O)NC2CCCCCC2)cc1S(=O)(=O)Nc1ccc(Br)cc1	NPY-Y1 PAM-ag 48 | NPY-Y1 confirm 44 | NPY-Y2 counter inactive | NPY-Y1 agonist 42 | NPY-Y2 agonist 31 | CNGC inh 2 40
O=C(CN1c2ccccc2Sc2ccccc21)NNC(=S)Nc1ccc(Cl)cc1Cl	NPY-Y1 PAM-ag 68 | NPY-Y1 confirm inactive | NPY-Y2 counter 37 | NPY-Y1 agonist inactive | NPY-Y2 agonist 46 | CNGC inh 2 27
[O-]/C(=C(\C(=S)Nc1ccc(SC(F)F)cc1)[n+]1ccccc1)c1ccc(Cl)cc1Cl	NPY-Y1 PAM-ag 37 (no result: NPY-Y2 antag) | NPY-Y1 confirm 48 | NPY-Y2 counter inactive | NPY-Y1 agonist 36 | NPY-Y2 agonist 31 | CNGC inh 2 47
COc1ccccc1NS(=O)(=O)c1cc(N/C(=N\S(=O)(=O)c2ccccc2)c2ccc(F)cc2)ccc1Cl	NPY-Y1 PAM-ag 43 | NPY-Y1 confirm inactive | NPY-Y2 counter inactive | NPY-Y1 agonist 25 | NPY-Y2 agonist 24 | CNGC inh 2 43
